Source: ChEMBL document CHEMBL2151009, “Structures and mechanisms of antitumor agents: xestoquinones uncouple cellular respiration and disrupt HIF signaling in human breast tumor cells” (J Nat Prod, 2012)
Where a name gives a salt, the structure may show the parent alone. One block for each compound: values may come before it. The source made the active and inactive calls. The rule behind the calls is not given here.

Assays:
T47D [1] = assay: Cytotoxicity against human T47D cells after 48 hrs by SRB assay; assay type: functional, cell-based
Procedure, shortened: (§1)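 Cells from ATCC treated 48 h with compounds from DMSO stocks (final DMSO under 0.5%). IC50 and 95% CI fitted from one experiment run in triplicate.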

[2] = biological target: T1, Hypoxia inducible factors; HIF-1-alpha, HIF-2-alpha (Homo sapiens, UniProt Q16665+Q99814); assay: Inhibition of 1,10-phenanthroline-induced HIF1 activation in human T47D cells after 16 hrs by HRE3-TK-luciferase reporter gene assay; assay type: cell-based
Procedure, shortened: (§2)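 T47D reporter assay for HIF-1 activity. Induced by hypoxia (1% O2) or by 1,10-phenanthroline (10 μM). Compounds tested at 0.3–30 μM in half-log steps; cycloheximide 1 μM as positive control. Luciferase signal expressed as % inhibition of the induced control without compound. IC50 and 95% CI from one experiment in triplicate.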

[3] = biological target: T1, Hypoxia inducible factors; HIF-1-alpha, HIF-2-alpha; assay: Inhibition of hypoxia-induced HIF1 activation in human T47D cells after 16 hrs by HRE3-TK-luciferase reporter gene assay; assay type: cell-based; procedure, shortened: as §2
[4] = biological target: T1, Hypoxia inducible factors; HIF-1-alpha, HIF-2-alpha; assay: Inhibition of HIF1-mediated VEGF production in human T47D cells under 1,10-phenanthroline-induced hypoxic condition at 10 uM after 16 hrs by ELISA; assay type: cell-based
Procedure, shortened: (§3)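 T47D cells exposed 16 h to hypoxia (1% O2) or to 1,10-phenanthroline (10 μM), with compound at 10 μM. Secreted VEGF in conditioned medium measured by ELISA and normalized to cellular protein. Cycloheximide 10 μM as positive control; normoxic medium control included. Mean + SD of one experiment in triplicate.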

[5] = biological target: T1, Hypoxia inducible factors; HIF-1-alpha, HIF-2-alpha; assay: Inhibition of HIF1-mediated VEGF production in human T47D cells under hypoxic condition at 10 uM after 16 hrs by ELISA; assay type: cell-based; procedure, shortened: as §3
MDA-MB-231 [6] = assay: Cytotoxicity against human MDA-MB-231 cells after 48 hrs by SRB assay; assay type: functional, cell-based; conditions: MDA-MB-231, 48 h; procedure, shortened: as §1
T47D [7] = assay: Decrease in mitochondrial membrane potential in human T47D cells at 10 uM after 15 to 20 mins by TMRM assay; assay type: functional, cell-based
Procedure, shortened: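 T47D cells preloaded with TMRM, then given compound. Epifluorescence images taken before and 15–20 min after addition. Per-cell fluorescence intensity quantified; solvent control 0.26% DMSO; FCCP as reference. Groups compared by unpaired t test.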

T47D [8] = assay: Effect on cellular respiration in human T47D cells assessed as increase in oxygen consumption at 10 to 30 uM; assay type: functional
Procedure, shortened: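 Oxygen consumption of intact respiring T47D cells. Compound added in half-log increments; FCCP as reference uncoupler. Rate expressed as % of untreated control. For 10 and 30 μM: mean + SD from three independent experiments. Lower concentrations: n = 2.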

MDA-MB-231 [9] = assay: Cytotoxicity against human MDA-MB-231 cells assessed as decrease in cell viability at 30 uM after 48 hrs by SRB assay; assay type: functional
T47D [10] = assay: Cytotoxicity against human T47D cells assessed as decrease in cell viability at 30 uM after 48 hrs by SRB assay; assay type: functional

SMILES: C[C@@]12CCCc3coc(c31)C(=O)c1cc3c(cc12)C(=O)C=C(CO)C3=O
IC50 (T47D [1]): 3.6 µM
IC50 [2]: 1.2 µM
IC50 [3]: 1.7 µM
inhibition [4]: Active
inhibition [5]: Active
IC50 (MDA-MB-231 [6]): 6.5 µM
Activity (T47D [7]): Active
Activity (T47D [8]): 47%

SMILES: C[C@@]12CCCc3coc(c31)C(=O)c1cc3c(cc12)C(=O)C(CO)=CC3=O
IC50 (T47D [1]): 4.3 µM
IC50 [2]: 1.5 µM
IC50 [3]: 2.3 µM
inhibition [4]: Active
inhibition [5]: Active
IC50 (MDA-MB-231 [6]): 6.3 µM

SMILES: C[C@@]12CCCc3coc(c31)C(=O)c1cc3c(cc12)C(=O)C1=NCCS(=O)(=O)C1=C3O [ADOCIAQUINONE A]
IC50 (T47D [1]): 2.6 µM
IC50 [2]: 0.2 µM
IC50 [3]: 6.4 µM
inhibition [4]: Active
inhibition [5]: inactive
IC50 (MDA-MB-231 [6]): 6.3 µM
Activity (T47D [7]): inactive
Activity (T47D [8]): 47%

SMILES: C[C@@]12CCCc3coc(c31)C(=O)c1cc3c(cc12)C(=O)C1=C(NCCS1(=O)=O)C3=O [ADOCIAQUINONE B]
IC50 (T47D [1]): 2.9 µM
IC50 [2]: 0.2 µM
IC50 [3]: 4.6 µM
inhibition [4]: Active
inhibition [5]: inactive
IC50 (MDA-MB-231 [6]): 6.1 µM

SMILES: C[C@@]12CCCc3coc(c31)C(=O)c1cc3c(O)ccc(OS(=O)(=O)O)c3cc12 [XESTOQUINOL SULFATE]
IC50 (T47D [1]): > 30 µM
IC50 [2]: > 30 µM
Activity (MDA-MB-231 [9]): <5%
IC50 [3]: > 30 µM
IC50 (MDA-MB-231 [6]): > 30 µM
Activity (T47D [10]): <5%

Second part, led by results:

IC50 [2]: 4.2 µM
IC50 [3]: 10.6 µM
inhibition [4]: inactive
inhibition [5]: inactive
SMILES: C[C@@]12CCCc3coc(c31)C(=O)c1cc3c(cc12)C(=O)CCC3=O
IC50 (T47D [1]): 15.9 µM
IC50 (MDA-MB-231 [6]): 28.1 µM

IC50 [2]: 7.3 µM
IC50 [3]: 12.3 µM
inhibition [4]: inactive
inhibition [5]: inactive
SMILES: C[C@@]12CCCc3coc(c31)C(=O)c1cc3c(cc12)C(=O)C=CC3=O [XESTOQUINONE]
IC50 (T47D [1]): 13.8 µM
IC50 (MDA-MB-231 [6]): 20.6 µM
Activity (T47D [7]): inactive
Activity (T47D [8]): 47%
